Laboratory results published in ChEMBL document CHEMBL1128605, “(1S,2S)-1-(4-hydroxyphenyl)-2-(4-hydroxy-4-phenylpiperidino)-1-propanol: a potent new neuroprotectant which blocks N-methyl-D-aspartate responses” (J Med Chem, 1995).
pIC50: −log10 of the molar value. The source made the active and inactive calls. The rule behind the calls is not given here.

Assays:
[1] = target: T1, Adrenergic receptor alpha-1 (Rattus norvegicus, UniProt P15823+P23944+P43140); test: In vitro binding affinity against Alpha-1 adrenergic receptor using [3H]prazosin as radioligand; assay type: protein assay
T1 sequence (P15823 whole entry): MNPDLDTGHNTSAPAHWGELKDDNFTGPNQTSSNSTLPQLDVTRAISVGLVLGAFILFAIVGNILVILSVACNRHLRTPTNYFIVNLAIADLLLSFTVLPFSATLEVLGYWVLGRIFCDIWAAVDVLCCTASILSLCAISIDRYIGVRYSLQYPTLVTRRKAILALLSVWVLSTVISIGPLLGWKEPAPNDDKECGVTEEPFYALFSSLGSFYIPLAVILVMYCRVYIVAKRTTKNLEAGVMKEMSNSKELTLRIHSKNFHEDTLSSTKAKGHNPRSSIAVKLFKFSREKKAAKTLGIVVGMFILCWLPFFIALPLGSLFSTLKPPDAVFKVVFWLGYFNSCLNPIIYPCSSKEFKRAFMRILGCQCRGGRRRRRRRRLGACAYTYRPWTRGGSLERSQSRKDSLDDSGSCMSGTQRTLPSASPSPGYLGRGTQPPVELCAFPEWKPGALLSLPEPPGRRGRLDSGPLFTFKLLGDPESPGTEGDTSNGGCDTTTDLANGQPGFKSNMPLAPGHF
T1 sequence (P23944 whole entry): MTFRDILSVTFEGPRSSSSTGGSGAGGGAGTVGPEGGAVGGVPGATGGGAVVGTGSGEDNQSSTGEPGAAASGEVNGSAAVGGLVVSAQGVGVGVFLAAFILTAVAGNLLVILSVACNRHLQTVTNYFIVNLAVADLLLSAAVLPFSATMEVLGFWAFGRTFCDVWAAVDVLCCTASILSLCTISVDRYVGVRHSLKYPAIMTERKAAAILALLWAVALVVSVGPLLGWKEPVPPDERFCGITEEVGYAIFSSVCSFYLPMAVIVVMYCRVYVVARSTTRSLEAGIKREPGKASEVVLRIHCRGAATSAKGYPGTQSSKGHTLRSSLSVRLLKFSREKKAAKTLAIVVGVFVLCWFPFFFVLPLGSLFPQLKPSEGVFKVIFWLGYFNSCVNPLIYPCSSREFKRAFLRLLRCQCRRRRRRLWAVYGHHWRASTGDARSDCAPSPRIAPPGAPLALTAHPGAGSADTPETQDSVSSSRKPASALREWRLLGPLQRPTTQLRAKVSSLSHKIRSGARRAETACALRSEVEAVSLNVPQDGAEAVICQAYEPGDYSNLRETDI
T1 sequence (P43140 whole entry): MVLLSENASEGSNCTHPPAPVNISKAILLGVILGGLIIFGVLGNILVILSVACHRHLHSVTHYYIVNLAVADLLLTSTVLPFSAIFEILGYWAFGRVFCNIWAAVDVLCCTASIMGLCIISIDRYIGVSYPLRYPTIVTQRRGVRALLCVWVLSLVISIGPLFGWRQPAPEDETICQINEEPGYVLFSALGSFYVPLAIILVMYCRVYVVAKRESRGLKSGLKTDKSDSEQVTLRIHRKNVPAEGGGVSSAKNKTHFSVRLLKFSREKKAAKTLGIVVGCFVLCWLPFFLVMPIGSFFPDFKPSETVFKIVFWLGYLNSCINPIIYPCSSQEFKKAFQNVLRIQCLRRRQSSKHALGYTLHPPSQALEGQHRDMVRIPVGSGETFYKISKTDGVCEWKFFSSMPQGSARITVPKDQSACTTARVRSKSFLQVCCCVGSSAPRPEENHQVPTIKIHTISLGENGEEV

Rattus norvegicus [2] = species on record: Rattus norvegicus; test: Selectivity between protection against glutamate-induced neuronal damage and alpha 1 adrenergic affinity
In short: (§1)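 Selectivity index: ratio of α1 adrenergic affinity ([3H]prazosin binding IC50) to neuroprotection IC50 (inhibition of glutamate-induced death of primary rat hippocampal neurons).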

Glutamate NMDA receptor = test: In vitro inhibition of glutamate induced neuronal death in primary cultures of rat hippocampal neurons.; assay type: functional, tissue-based, Hippocampus
Rattus norvegicus [3] = species on record: Rattus norvegicus; test: Selectivity between protection against glutamate-induced neuronal damage and alpha 1 adrenergic affinity; Not significant; in short: as §1
[4] = In vivo inhibition of NMDA-stimulated fos induction in mouse following i.p. administration.; assay type: functional; conditions: ip
In short: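 Male CF-1 mice (20–25 g), 12 h light/dark, 22 °C. Compound in 50% poly(ethylene glycol) given ip 30 min before NMDA 75 mg/kg ip (subseizure dose). After 1 h: pentobarbital, paraformaldehyde perfusion, two 50 μm hippocampal coronal sections per brain. Sheep anti-Fos (1:1500) immunostaining by avidin–biotin method, glucose oxidase substrate. ED50 calculated against vehicle-only and NMDA-only sections.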

Rattus norvegicus [5] = test: In vivo inhibition of haloperidol-induced catalepsy in rat following s.c. administration.; assay type: functional; conditions: sc

Structure (SMILES): CCC[C@@H]([C@@H](O)c1ccc(O)cc1)N1CCC(O)(Cc2ccccc2)CC1
- IC50 [1]: > 10000 nM
- Selectivity ratio (Rattus norvegicus [2]): 7.7

Structure (SMILES): C[C@@H]([C@@H](O)c1ccc(Cl)cc1)N1CCC(O)(c2ccccc2)CC1
- IC50 [1]: 3133 nM
- pIC50 (Glutamate NMDA receptor): < 6.00
- Selectivity ratio (Rattus norvegicus [3]): inactive

Structure (SMILES): C[C@@H]([C@@H](O)c1ccc(O)cc1)N1CCN(C(=O)c2ccccc2)CC1
- IC50 [1]: > 10000 nM
- pIC50 (Glutamate NMDA receptor): < 5.00
- Selectivity ratio (Rattus norvegicus [3]): inactive

Structure (SMILES): Oc1ccc(C(O)CN2CCC(O)(Cc3ccccc3)CC2)cc1 (stereo not given)
- IC50 [1]: > 10000 nM
- pIC50 (Glutamate NMDA receptor): 7.20
- Selectivity ratio (Rattus norvegicus [2]): > 158

Structure (SMILES): C[C@@H]([C@@H](O)c1ccc(O)cc1)N1CCC(O)(c2ccc(F)cc2)CC1
- IC50 [1]: 2700 nM
- pIC50 (Glutamate NMDA receptor): 8.40
- Selectivity ratio (Rattus norvegicus [2]): 675

Structure (SMILES): C[C@@H]([C@@H](O)c1ccc(O)cc1)N1CCC(O)(CCCc2ccccc2)CC1
- IC50 [1]: 2350 nM
- pIC50 (Glutamate NMDA receptor): 7.80
- Selectivity ratio (Rattus norvegicus [2]): 150

Structure (SMILES): C[C@@H]([C@@H](O)c1ccc(O)cc1)N1CCC(O)(CCCCc2ccccc2)CC1
- IC50 [1]: 2300 nM
- pIC50 (Glutamate NMDA receptor): 6.00
- Selectivity ratio (Rattus norvegicus [2]): 2.3

Structure (SMILES): C[C@@H]([C@@H](O)c1ccc(O)cc1)N1CCC(O)(c2ccccc2)CC1 (stereo in doubt; 10) [TRAXOPRODIL]
- IC50 [1]: 5700 nM

Structure (SMILES): COC1(Cc2ccccc2)CCN([C@@H](C)[C@@H](O)c2ccc(O)cc2)CC1
- pIC50 (Glutamate NMDA receptor): < 5.00
- Selectivity ratio (Rattus norvegicus [3]): inactive

Structure (SMILES): C[C@@H]([C@@H](O)c1ccc(O)cc1)N1CCC(O)(CCc2ccccc2)CC1
- IC50 [1]: 137 nM
- pIC50 (Glutamate NMDA receptor): 8.89
- Selectivity ratio (Rattus norvegicus [2]): 105

Structure (SMILES): Cc1ccc(C2(O)CCN([C@@H](C)[C@@H](O)c3ccc(O)cc3)CC2)cc1
- IC50 [1]: 2166 nM
- pIC50 (Glutamate NMDA receptor): 8.57
- Selectivity ratio (Rattus norvegicus [2]): 1080

Structure (SMILES): CC[C@@H]([C@@H](O)c1ccc(O)cc1)N1CCC(O)(Cc2ccccc2)CC1
- IC50 [1]: > 10000 nM
- pIC50 (Glutamate NMDA receptor): 7.17
- Selectivity ratio (Rattus norvegicus [2]): > 147

Structure (SMILES): C[C@@H]([C@@H](O)c1ccc(F)cc1)N1CCC(O)(c2ccccc2)CC1
- IC50 [1]: 6900 nM
- pIC50 (Glutamate NMDA receptor): < 6.00
- Selectivity ratio (Rattus norvegicus [3]): inactive

Structure (SMILES): C[C@@H]([C@@H](O)c1ccc(O)cc1)N1CCC(O)(c2ccc(Cl)cc2)CC1
- IC50 [1]: 1480 nM
- pIC50 (Glutamate NMDA receptor): 8.70
- Selectivity ratio (Rattus norvegicus [2]): 740

Structure (SMILES): C[C@@H]([C@@H](O)c1ccc(O)cc1)N1CCC(O)(Cc2ccccc2)CC1
- IC50 [1]: > 10000 nM
- Selectivity ratio (Rattus norvegicus [2]): > 172

Structure (SMILES): C[C@@H]([C@@H](O)c1ccc(O)cc1)N1CCC(O)(c2ccccc2)CC1 (stereo in doubt) [TRAXOPRODIL]
- IC50 [1]: 19520 nM
- ED50 [4]: 1 mg/kg
- ED50 (Rattus norvegicus [5]): 0.4 mg/kg

Structure (SMILES): C[C@@H]([C@@H](O)c1ccccc1)N1CCC(O)(c2ccccc2)CC1
- IC50 [1]: > 10000 nM
- pIC50 (Glutamate NMDA receptor): < 6.00
- Selectivity ratio (Rattus norvegicus [3]): inactive

Structure (SMILES): C[C@H]([C@H](O)c1ccc(O)cc1)N1CCC(O)(c2ccccc2)CC1
- IC50 [1]: 8450 nM
- ED50 [4]: 5 mg/kg
- ED50 (Rattus norvegicus [5]): 0.5 mg/kg

Structure (SMILES): C[C@@H]([C@@H](O)c1ccc(O)cc1)N1CCN(Cc2ccccc2)CC1
- Selectivity ratio (Rattus norvegicus [3]): inactive
